Data taken from ChEMBL document CHEMBL1142559, “ent-halimane diterpenes and a guaiane sesquiterpene from Cladogynos orientalis” (J Nat Prod, 2005).

Tests used:
[1] = system: Mycobacterium tuberculosis; assay: Antitubercular activity against Mycobacterium tuberculosis H37Ra; format: functional
Summary of the method: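 Microplate alamar blue assay with M. tuberculosis H37Ra as test organism; MIC recorded in µg/mL; isoniazid and kanamycin sulfate served as reference drugs.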

[2] = system: NCI-H187; assay: Cytotoxicity against human NCI-H187 cells after 72 hrs by SRB assay; format: functional, cell-based; details: NCI-H187, 72 h
Summary of the method: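 Small cell lung cancer NCI-H187 cells exposed at 37 °C for 72 h, then sulforhodamine B added for read-out; IC50 given in µg/mL; ellipticine as reference substance.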

C[C@@H]1CCC2=C(C[C@H]3C[C@]2(C)C(=O)O3)[C@@]1(C)CC(=O)c1ccoc1 gave an MIC [1] of under 12.5 µg/mL and an IC50 [2] of under 5 µg/mL.
Compound C[C@@H]1CCC2=C(CCC[C@]2(C)C(=O)O)[C@@]1(C)CCc1ccoc1 has an MIC [1] of under 12.5 µg/mL and an IC50 [2] of under 5 µg/mL.
COC(=O)[C@@]1(C)CC(=O)C=C2[C@@]3(C)C=C(c4ccoc4)O[C@]21CC[C@H]3C showed an MIC [1] of under 12.5 µg/mL and an IC50 [2] of under 5 µg/mL.
Compound C[C@@H]1CCC2=C(C[C@H]3C[C@]2(C)C(=O)O3)[C@@]1(C)CCc1ccoc1 has an MIC [1] of under 12.5 µg/mL and an IC50 [2] of under 5 µg/mL.
